High-throughput results from PubChem BioAssay.
hERG rescue = shields human hERG channel from block by proarrhythmic agents | Q12809 | CHO-hERG, FluxOR thallium flux, dofetilide IC70 present | activation (rescue from dofetilide block), less the hit threshold, % at 10 µM | actives 0.51% (n = 310,000) | AID 1511;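 active = activation above the mean of controls blocked by dofetilide plus 5 SD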;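 also: thallium influx through hERG after potassium depolarization seen as dye fluorescence rise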
KCNK3 block = human KCNK3 channel inhibition, primary screen | O14649 | B-score at 10 µM | actives 0.84% (n = 340,000) | CHO-KCNK3 thallium flux, FluxOR fluorescence; hits give low values;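 active = B-score under library mean minus 4 SD, starting fluorescence ratio at most library mean plus 5 SD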;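 also: more negative B-score means stronger inhibition of thallium flux through KCNK3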
KCNQ1 block = inhibitors of human KCNQ1 potassium channel. P51787. CHO-K1 KCNQ1, FluxOR thallium flux fluorescence; hits give high values. B-score at 10 µM. actives 1.3% (n = 310,000). AID 2642;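 active = compounds whose thallium flux B-score, printed positive for inhibition, exceeds three library SD while starting fluorescence stays within three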;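 also: channel opened by potassium depolarization with thallium stimulus after 20 min compound exposure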
Target sequence (P51787 whole entry, looked up): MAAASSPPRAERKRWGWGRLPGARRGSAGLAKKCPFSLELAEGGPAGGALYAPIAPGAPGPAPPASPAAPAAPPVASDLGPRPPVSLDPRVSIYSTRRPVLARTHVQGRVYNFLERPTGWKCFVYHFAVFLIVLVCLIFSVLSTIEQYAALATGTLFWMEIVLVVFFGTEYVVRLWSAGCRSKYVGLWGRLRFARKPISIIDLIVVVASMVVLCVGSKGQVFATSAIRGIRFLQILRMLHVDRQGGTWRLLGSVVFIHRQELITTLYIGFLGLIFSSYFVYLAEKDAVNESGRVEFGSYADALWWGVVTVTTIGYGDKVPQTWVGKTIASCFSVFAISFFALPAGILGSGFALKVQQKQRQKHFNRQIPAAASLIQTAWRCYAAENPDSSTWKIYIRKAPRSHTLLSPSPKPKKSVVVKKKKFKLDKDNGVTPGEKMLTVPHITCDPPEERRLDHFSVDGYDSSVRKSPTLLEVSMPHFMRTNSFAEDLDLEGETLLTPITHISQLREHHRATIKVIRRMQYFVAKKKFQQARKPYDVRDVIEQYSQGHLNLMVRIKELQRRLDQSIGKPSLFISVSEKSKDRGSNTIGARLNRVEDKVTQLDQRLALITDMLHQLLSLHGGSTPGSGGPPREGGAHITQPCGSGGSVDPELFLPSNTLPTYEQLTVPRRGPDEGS
KCNQ1 pot = human KCNQ1 channel potentiation or activation; P51787; CHO-K1 KCNQ1, thallium flux FluxOR fluorescence; hits give high values; B-score at 10 µM; actives 0.35% (n = 310,000);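 active = fluorescence ratio B-score, a plate-corrected score, at least three library SD, with initial intensity B-score within 5 SD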
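Assay system: CHO-K1 cells stably expressing KCNQ1. Medium: assay buffer for compound exposure, DMSO matched across wells. Timing: 37 °C overnight plating, 90-min dark dye load, 20-min compound pretreatment. Signal: kinetic FluxOR fluorescence, 10 s baseline plus 110 s post-stimulus.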
KCNK9 inh = blocks the human KCNK9 two-pore domain potassium channel. Q9NPC2. HEK293 KCNK9, FluxOR thallium flux fluorescence; hits give low values. B-score at 10 µM. actives 1.2% (n = 310,000). AID 488922;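 active = ratio B-score over 3 SD below the library mean, with starting fluorescence within 5 SD of its mean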;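 also: negative B-score means less thallium flux so channel inhibition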
* marks the source's active call; other numbers are inactive results; i = inactive; x = no result given. Sampled rows, rich in hits. Any-hit rate of the full collection: about 3.1%.

SMILES | hERG rescue | KCNK3 block | KCNQ1 block | KCNQ1 pot | KCNK9 inh
ON=C1c2ccccc2-c2cc(Br)ccc21 | x | i | x | x | x
NS(=O)(=O)c1ccc(Sc2ccc3c(c2)CCC3)nc1 | -1 | i | i | 8* | i
CC(=O)Nc1ccc(S(=O)(=O)N2CCN(c3cc(C)nc4ccccc34)CC2)cc1 | -6 | i | i | i | i
N#Cc1ccc(C2=NC(C(F)(F)F)(C(F)(F)F)c3c(n(Cc4ccco4)c(=O)[nH]c3=O)N2)cc1 | -17 | i | 7* | i | i
N#C/C(=N\Nc1cccc(F)c1)C(=O)C1CC1 | -10 | i | 6* | i | i
CCOC(=O)c1cccc(C(=O)Nc2nc3ccc(OC)cc3s2)n1 | 1 | i | i | 9* | i
c1ccc(-c2noc(CN3CCN(C(c4ccccc4)c4ccccc4)CC3)n2)cc1 | -12 | i | i | i | -7.2*
Cc1c(-c2cccc(NC(=O)c3cccs3)c2)nc2ncccn12 | -20 | i | i | i | i
CC(NC(=O)C1CCCC1)c1ccc(Br)cc1 (configuration not stated) | 5.5* | i | i | i | i
Nc1nc(SCc2ccc(Cl)cc2Cl)n[nH]1 | -8 | i | i | i | i
C=CCn1c(SCC(=O)c2ccc(NS(=O)(=O)c3ccccc3)cc2)nnc1-c1cccs1 | -12 | i | i | i | i
C=C(C)COc1ccc(-c2nc(N)ncc2Oc2ccccc2OC)c(O)c1 | x | -9.2* | x | x | x
C=CCn1c(=N)c(S(=O)(=O)c2ccc(C)c(C)c2)cc2c(=O)n3ccccc3nc21 | -7 | i | i | i | i
CCCCn1c(=O)nc2n(-c3ccccc3C)c3ccccc3cc-2c1=O | -12 | i | i | 11* | i
O=C(c1cccnc1)C1CCCN(Cc2nc(Cc3ccccc3F)no2)C1 (configuration not stated) | -7 | i | i | i | i
CCN1C(=O)/C(=C/c2ccc(N3CCCC3)cc2)NC1=S | -11 | i | 12* | i | i
Cc1nc2c(cnn2CCO)c(=O)[nH]1 | x | i | x | x | x
CN(C(=O)COC(=O)C12CC3CC(CC(Cl)(C3)C1)C2)c1ccccc1 | x | i | x | x | x
CC(=O)c1ccc(S(=O)(=O)N2CCN(CCOc3ccccc3)CC2)cc1 | x | i | x | x | x
CCOC(=O)C1=CN(Cc2ccco2)S(=O)(=O)N(CC)C1c1cccc(OC)c1 (configuration not stated) | x | i | x | x | x
CCOC(=O)c1oc2ccc(S(=O)(=O)n3nc(-c4ccc(OC)cc4)cc3N)cc2c1C | -6 | i | i | 9* | i
Cc1ccc(C2=NN(C(=O)c3ccccc3F)C(c3ccccc3F)C2)cc1 (configuration not stated) | -5 | i | 7* | i | i
CCOC(=O)/C(=N/Nc1ccc(Br)cc1)N1CC(C)OC(C)C1 (configuration not stated) | x | -8.7* | x | x | x
O=C(Nc1cccc(NC(=O)c2ccccc2[N+](=O)[O-])n1)c1ccccc1[N+](=O)[O-] | -12 | -9.5* | i | i | i
O=[N+]([O-])c1ccc(NC(=S)NCCc2ccccc2)cc1 | -19 | i | 6* | i | i
COc1ccccc1C(=O)NC(=Nc1nc2ccccc2o1)NC(=O)c1ccccc1OC | -38 | i | i | i | -16*
FC(F)(F)c1cccc(-n2cccc2/C=N/n2cnnc2)c1 | -7 | i | i | i | i
Cc1cc(Cl)n2c(nc3ccccc32)c1C#N | -30 | i | 6* | i | i
Cc1cccc(C)c1OCc1cc(C(=O)N2CCCCCCC2)no1 | -10 | i | i | i | i
COc1ccc(NC2(c3ccccc3)OC(=O)c3ccccc32)cc1 (configuration not stated) | -8 | i | i | i | i
